Data on 36 sequences can be found in the array DNA melting data of Ke et al. (doi:10.1101/2024.01.08.574731).

Series [1] in a line: folding enthalpy; higher = less favourable; fluorescence melt of hairpins on a sequencing array, two-state fit. The conditions noted are these: sodium 0.088 M. The method in brief:
(§1)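 Melting temperature and folding enthalpy were obtained by bootstrapped two-state fitting. Fits used Cy3 fluorescence of library hairpins with annealed Cy3 and quencher oligos on a sequenced MiSeq flow cell, imaged in 50 mM Na-HEPES pH 8.0, 25 mM NaCl in 2.5 °C steps up to 60 °C and normalised to pre-quench Cy3 and control constructs. Four replicates were combined by inverse-variance weighting, and fitted temperatures were raised by 9.35 °C to match UV melts.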

A short description of series [2]: melting temperature; fluorescence melt of hairpins on a sequencing array, two-state fit, raised by 9.35 °C to match UV melts. The conditions noted are these: sodium 0.088 M. Put shortly: as §1

Turning to GCCACAGGAAACTATGGC ((((.((....)).)))), the folding enthalpy in series [1] is -31.8 kcal/mol. Further, the Tm in series [2] worked out at 39.3 °C.
Take GCCACAGGAAACTGCGGC (((.(((....))).))): the folding enthalpy in series [1] is -56.4 kcal/mol. In series [2], the Tm was 52 °C.
For GCCACCACGAAAGTGGGC (((..(((....)))))) the same measures were -9.17 kcal/mol and 46 °C.
On to GCCACCCCGAAAGGGGGC (((..(((....)))))), for which the folding enthalpy in series [1] was -11.4 kcal/mol. For the same sequence, the Tm in series [2] was 55.8 °C.
Regarding GCCACCGAAAGGTAGGGC ((((((....)))..))), the folding enthalpy in series [1] was -27.6 kcal/mol. In addition, the Tm in series [2] was found to be 52.7 °C.
For GCCACCGAAAGGTCTGGC ((((((....)))..))) the same measures were -19.4 kcal/mol and 47.4 °C.
For the sequence GCCACCGAAAGGTGAGGC ((((((....)))..))), the folding enthalpy in series [1] is -14.1 kcal/mol. In addition, in series [2], the Tm is 54.9 °C.
On to GCCACCGGAAACGGCGAC (.(.(((....))).).), for which the folding enthalpy in series [1] is -14.2 kcal/mol. In addition, in series [2], the Tm worked out at 34.7 °C.
Taken in the same sequence, the figures for GCCACCGGAAACGGTGAC (.(((((....))))).) were -14 kcal/mol and 48.8 °C.
For GCCACGCGAAAGCACGGC (((..((....))..))) the same measures were -35.9 kcal/mol and 61.9 °C.
Taken in the same sequence, the figures for GCCACGCGAAAGCCTGGC ((((.((....)).)))) were -30.4 kcal/mol and 59.6 °C.
Consider GCCACGCGAAAGCGTCGC ((.((((....)))).)), for which, in series [1], the folding enthalpy is -16.1 kcal/mol. In addition, the Tm in series [2] turned out to be 60.2 °C.
For GCCACGCGAAAGCTAGGC (((..((....))..))) the same measures were -21.9 kcal/mol and 52.1 °C.
Turning to GCCACGGGAAACCGTAGC ((.((((....)))).)), the folding enthalpy in series [1] was -23.2 kcal/mol. For the same sequence, the Tm in series [2] stood at 46.6 °C.
On to GCCACTGGAAACAACGGC (((..((....))..))), for which the folding enthalpy in series [1] was -17.3 kcal/mol. Further, the Tm in series [2] was found to be 27.6 °C.
Taken in the same sequence, the figures for GCCACTGGAAACAATGGC ((((.((....)).)))) were -26.7 kcal/mol and 42.2 °C.
For GCCACTGGAAACAGTAGC ((.((((....)))).)) the same measures were -27.7 kcal/mol and 40.5 °C.
Turning to GCCACTGGAAACAGTGAC (.(((((....))))).), the folding enthalpy in series [1] is -18.9 kcal/mol. In addition, the Tm in series [2] came to 46.3 °C.
As to GCCACTTCGAAAGAAGGC (((..(((....)))))), the folding enthalpy in series [1] was -13 kcal/mol. Besides, the Tm in series [2] turned out to be 35.5 °C.
Taken in the same sequence, the figures for GCCAGAGAAATCTGGC ((((((....)))))) were -31.8 kcal/mol and 64.3 °C.
Taken in the same sequence, the figures for GCCAGCACGAAAGTGGGC (((..(((....)))))) were -26.9 kcal/mol and 50.9 °C.
With GCCAGCGAAAGCTACGGC ((((((....)))..))), the folding enthalpy in series [1] is -19.9 kcal/mol. Also, the Tm in series [2] was 49.8 °C.
For GCCAGCGAAAGCTTAGGC ((((((....)))..))) the same measures were -27.3 kcal/mol and 52 °C.
Taken in the same sequence, the figures for GCCAGCGAAAGCTTGGC ((((((....))).))) were -27.4 kcal/mol and 63.9 °C.
For GCCAGCGAAAGCTTGGGC ((((((....)))..))) the same measures were -26.7 kcal/mol and 52.5 °C.
On to GCCAGCGCGAAAGCGGGC (((..(((....)))))), for which the folding enthalpy in series [1] was -16.1 kcal/mol. The Tm in series [2] amounted to 61.2 °C.
Taken in the same sequence, the figures for GCCAGCGGAAACGCCAGC ((..(((....)))..)) were -13.7 kcal/mol and 39 °C.
Regarding GCCAGCGGAAACGCTAGC ((.((((....)))).)), in series [1], the folding enthalpy was -20.5 kcal/mol. Besides, the Tm in series [2] is 49 °C.
For GCCAGCGGAAACGCTGAC (.(((((....))))).) the same measures were -13.7 kcal/mol and 51.5 °C.
As to GCCAGGCGAAAGCACGGC (((..((....))..))), the folding enthalpy in series [1] was -18.3 kcal/mol. Further, the Tm in series [2] came out at 60.6 °C.
Taken in the same sequence, the figures for GCCAGGCGAAAGCATTGC ((.(.((....)).).)) were -13.1 kcal/mol and 35.7 °C.
Taken in the same sequence, the figures for GCCAGGGGAAACCCTGAC (.(((((....))))).) were -15.4 kcal/mol and 47.6 °C.
For GCCAGGGGAAACTCTGGC (((((.(....).))))) the same measures were -40.9 kcal/mol and 56.1 °C.
Take GCCAGGTCGAAAGACGGC (((..(((....)))))): the folding enthalpy in series [1] is -34.7 kcal/mol. Moreover, the Tm in series [2] is 53.4 °C.
For GCCAGTCGAAAGACAGGC (((.(((....))).))) the same measures were -29.6 kcal/mol and 62.8 °C.
For GCCAGTGCGAAAGCAGGC (((..(((....)))))) the same measures were -15.7 kcal/mol and 53.7 °C.
